Experimental data from ChEMBL document CHEMBL1148748, “Synthesis of specific bivalent probes that functionally interact with 5-HT(4) receptor dimers” (J Med Chem, 2007).

Legend:
[1] = molecular target: T1, 5-hydroxytryptamine receptor 4 (Homo sapiens, UniProt Q13639); test: Activity at 5HT4 receptor fused with RLuc and YFP fusion proteins expressed in CHO cells by BRET dimerization assay relative to control; type: functional, cell-based; parameters: concentration or dose not given beside the values
Outline: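 CHO cells transiently cotransfected (Jet-PEI, 8 µg DNA per 100 mm dish) with C-terminal 5-HT4R-RLuc and 5-HT4R-YFP at equimolar amounts; membrane preparations incubated with ligand (1 µM, or dose-response) at 25 °C; coelenterazine h 5 µM final; 530/485 nm emission ratio minus RLuc-alone ratio gives BRET, in mBU; % of control; three experiments in duplicate.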

[2] = molecular target: T1, 5-hydroxytryptamine receptor 4; test: Agonist activity at human 5HT4e receptor expressed in C6 cells assessed as cAMP accumulation relative to 5HT; type: functional, cell-based; parameters: concentration or dose not given beside the values
Outline: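 C6 glial cells stably expressing h5-HT4(e), serum-starved 4 h, preincubated 15 min with 5 mM theophylline plus 10 µM pargyline, then compound with or without 5-HT (1 µM) 15 min at 37 °C; stopped with ice-cold 20% perchloric acid, neutralized; cAMP by radioimmunoassay; expressed as % of 5-HT response; two experiments in triplicate.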

[3] = molecular target: T1, 5-hydroxytryptamine receptor 4; test: Displacement of [3H]GR-113808 from human 5HT4e receptor expressed in C6 cells; type: cell-based
[4] = molecular target: T1, 5-hydroxytryptamine receptor 4; test: Binding affinity to YFP fused 5HT4 receptor expressed in CHO cells; type: cell-based
[5] = molecular target: T1, 5-hydroxytryptamine receptor 4; test: Binding affinity to Rluc fused 5HT4 receptor expressed in CHO cells; type: cell-based

T1 sequence (Q13639 whole entry, the tested form may be a part): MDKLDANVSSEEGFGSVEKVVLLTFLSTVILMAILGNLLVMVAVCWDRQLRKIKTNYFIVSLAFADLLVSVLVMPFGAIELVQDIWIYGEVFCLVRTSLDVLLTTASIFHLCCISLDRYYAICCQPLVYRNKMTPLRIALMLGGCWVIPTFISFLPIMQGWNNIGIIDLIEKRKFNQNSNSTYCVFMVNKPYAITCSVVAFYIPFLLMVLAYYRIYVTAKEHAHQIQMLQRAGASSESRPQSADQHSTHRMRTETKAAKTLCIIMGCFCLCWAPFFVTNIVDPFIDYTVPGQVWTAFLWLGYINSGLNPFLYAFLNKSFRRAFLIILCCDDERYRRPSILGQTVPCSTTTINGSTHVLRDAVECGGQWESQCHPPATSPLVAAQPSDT

SMILES | Activity [1] | Activity [2] | Ki [3] | Ki [4] | Ki [5]
COc1cc(N)c(Cl)cc1C(=O)OCCN1CCC(NC(=O)CCCCCNC(=O)C2CCN(CCOC(=O)c3cc(Cl)c(N)cc3OC)CC2)CC1 | 108% | 46% | 7 nM |  | 
COc1cc(N)c(Cl)cc1C(=O)OCCN1CCC(NC(=O)CCCN(CCCc2ccc(CCCN(CCCC(=O)NC3CCCCC3)C(=O)OC(C)(C)C)cc2)C(=O)OC(C)(C)C)CC1 | 105% | 17% | 34 nM |  | 
COc1cc(N)c(Cl)cc1C(=O)OCCN1CCC(CNC(=O)CCCN(CCCc2cccc(CCCN(CCCC(=O)NCC3CCN(CCOC(=O)c4cc(Cl)c(N)cc4OC)CC3)C(=O)OC(C)(C)C)c2)C(=O)OC(C)(C)C)CC1 | 108% | 5% | 23 nM |  | 
COc1cc(N)c(Cl)cc1C(=O)OCCN1CCC(CNC(=O)CN(CC#Cc2ccc(C#CCN(CC(=O)NCC3CCN(CCOC(=O)c4cc(Cl)c(N)cc4OC)CC3)C(=O)OC(C)(C)C)cc2)C(=O)OC(C)(C)C)CC1 | 107% | 49% | 44 nM |  | 
COc1cc(N)c(Cl)cc1C(=O)OCCN1CCC(NC(=O)CCCN(CC#Cc2ccc(C#CCN(CCCC(=O)NC3CCN(CCOC(=O)c4cc(Cl)c(N)cc4OC)CC3)C(=O)OC(C)(C)C)cc2)C(=O)OC(C)(C)C)CC1 | 106% | 35% | 18 nM |  | 
COc1cc(N)c(Cl)cc1C(=O)OCCN1CCC(NC(=O)CCCCCCCCCCNc2nc(NCCCCCCCCCCC(=O)NC3CCN(CCOC(=O)c4cc(Cl)c(N)cc4OC)CC3)nc(NCc3ccccc3)n2)CC1 | 114% | 12% |  |  | 
COc1cc(N)c(Cl)cc1C(=O)OCCN1CCC(NC(=O)CCCCCCCCCCNC(=O)C2CCN(CCOC(=O)c3cc(Cl)c(N)cc3OC)CC2)CC1 | 110% | 5% |  |  | 
COc1cc(N)c(Cl)cc1C(=O)OCCN1CCC(NC(=O)CCCN(CC#Cc2cccc(C#CCN(CCCC(=O)NC3CCN(CCOC(=O)c4cc(Cl)c(N)cc4OC)CC3)C(=O)OC(C)(C)C)c2)C(=O)OC(C)(C)C)CC1 | 109% | 8% | 8 nM |  | 
COc1cc(N)c(Cl)cc1C(=O)OCCN1CCC(CNC(=O)CCCN(CCCc2ccc(CCCN(CCCC(=O)NCC3CCN(CCOC(=O)c4cc(Cl)c(N)cc4OC)CC3)C(=O)OC(C)(C)C)cc2)C(=O)OC(C)(C)C)CC1 | 115% | 9% | 15 nM |  | 
Cn1cc(C(=O)OCC2CCN(CCNS(C)(=O)=O)CC2)c2ccccc21 | 99% | 1% |  | 0.7 nM | 
COc1cc(N)c(Cl)cc1C(=O)OCCN1CCC(CNC(=O)CN(CCCc2ccc(CCCN(CC(=O)NCC3CCN(CCOC(=O)c4cc(Cl)c(N)cc4OC)CC3)C(=O)OC(C)(C)C)cc2)C(=O)OC(C)(C)C)CC1 | 114% | 18% | 19 nM |  | 
COc1cc(N)c(Cl)cc1C(=O)OCCN1CCCCC1 | 101% | 45% |  |  | 
COc1cc(N)c(Cl)cc1C(=O)OCCN1CCC(CNC(=O)CCCN(CC#Cc2ccc(C#CCN(CCCC(=O)NCC3CCN(CCOC(=O)c4cc(Cl)c(N)cc4OC)CC3)C(=O)OC(C)(C)C)cc2)C(=O)OC(C)(C)C)CC1 | 115% | 1% | 25 nM |  | 
COc1cc(N)c(Cl)cc1C(=O)OCCN1CCC(CNC(=O)CCCN(CC#Cc2cccc(C#CCN(CCCC(=O)NCC3CCN(CCOC(=O)c4cc(Cl)c(N)cc4OC)CC3)C(=O)OC(C)(C)C)c2)C(=O)OC(C)(C)C)CC1 | 108% | 6% | 40 nM |  | 
COc1cc(N)c(Cl)cc1C(=O)OCCN1CCC(CCNC(=O)CCCCCCCCCCC(=O)NCCC2CCN(CCOC(=O)c3cc(Cl)c(N)cc3OC)CC2)CC1 | 108% | 6% | 9 nM |  | 
COc1cc(N)c(Cl)cc1C(=O)OCCN1CCC(NC(=O)CCCN(CCCc2ccc(CCCN(CCCC(=O)NC3CCN(CCOC(=O)c4cc(Cl)c(N)cc4OC)CC3)C(=O)OC(C)(C)C)cc2)C(=O)OC(C)(C)C)CC1 | 118% | 21% | 12 nM | 10 nM | 10 nM
COc1cc(N)c(Cl)cc1C(=O)OCCN1CCC(NC(=O)CCCCCCCCCCN(CCCCCCCCCCC(=O)NC2CCN(CCOC(=O)c3cc(Cl)c(N)cc3OC)CC2)CC(=O)NCC2CCNCC2)CC1 | 114% | 10% |  |  | 
